Laboratory results as given in ChEMBL document CHEMBL1136623, “Cytotoxic activity of 6-alkynyl- and 6-alkenylpurines” (Bioorg Med Chem Lett, 2003).
≈ marks a conversion by molar mass, not a printed value.

Experiments:
K562 [1] = test: Percent inhibition of [3H]-thymidine incorporation was determined in human chronic myelogenous leukemic K-562 cell line at 10 ug/mL after 48 hr; type: functional
In short: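 Single-concentration screen. K-562 cells in log growth seeded at 2×10^4 cells/mL in supplemented RPMI 1640 and exposed 48 h to purine at 10 µg/mL, final DMSO 0.05%. Followed by a 2 h [3H]-thymidine pulse (1 µCi/well), harvest onto fiberglass filters, and scintillation count. Reported as percent inhibition of incorporation.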

K562 [2] = test: Inhibitory concentration required against human chronic myelogenous leukemic K-562 cell line after 48h, using [3H]thymidine incorporation assay; type: functional, cell-based
In short: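 Logarithmically growing K-562 cells seeded at 2×10^4 cells/mL in RPMI 1640 with supplements. Exposed 48 h to purines at 10 to 0.078 µg/mL, final DMSO 0.05% (vol/vol). Pulsed 2 h with 1 µCi/well [3H]-thymidine, harvested onto fiberglass filters, and cell-associated radioactivity counted. IC50 taken as the concentration inhibiting incorporation by 50%.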

K562 [3] = test: Inhibitory concentration required against human chronic myelogenous leukemic K-562 cell line after 5h, using [3H]thymidine incorporation assay; type: functional, cell-based
In short: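 K-562 cells in log-phase growth seeded at 4×10^4 cells/mL in supplemented RPMI 1640. Purines at 10 to 0.078 µg/mL for 5 h, final DMSO 0.05% (vol/vol). Then a 2 h pulse of 1 µCi/well [3H]-thymidine, filter harvest, and counting of cell-bound radioactivity. IC50 is the concentration giving 50% inhibition of incorporation.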

Compound	inhibition at 10 µg/mL (K562 [1]) [%]	IC50 (K562 [2]) [µg/mL]	IC50 (K562 [3]) [µg/mL]
C/C(=C\C=C\c1[nH]cnc2ncnc1-2)CO	6		
Nc1nc(/C=C/c2ccccc2)c2[nH]cnc2n1	2		
C(=C\c1ncnc2c1ncn2C1CCOCC1)/c1ccccc1	66		
CC(C)=CC#Cc1[nH]cnc2ncnc1-2	30		
C=Cc1ncnc2ncn(Cc3ccccc3)c12	100	0.5 (≈ 2.12 µM)	1.4 (≈ 5.93 µM)
C(=C\c1ncnc2c1ncn2C1CCOCC1)/c1cccs1	65		
C(=C\c1[nH]cnc2ncnc1-2)/c1ccsc1	32		
COC(=O)/C(C)=C/C=C/c1[nH]cnc2ncnc1-2	20		
C(=C\c1ncnc2c1ncn2C1CCOCC1)/c1ccsc1	58		
C(=C\c1ncnc2c1ncn2C1CCOCC1)/c1ccco1	35		
COc1ccc(/C=C/c2[nH]cnc3ncnc2-3)cc1	54		
Clc1nc2c(C#Cc3ccccc3)ncnc2n1C1CCOCC1	85	6.1 (≈ 18 µM)	7 (≈ 20.7 µM)
C(=C\c1[nH]cnc2ncnc1-2)/c1ccccc1	28		
C/C(=C\C=C\c1ncnc2c1ncn2C1CCOCC1)CO	27		
C(=C\c1[nH]cnc2ncnc1-2)/c1ccco1	24		
COc1ccc(/C=C/c2ncnc3c2ncn3C2CCOCC2)cc1	58		
Clc1nc(C#Cc2ccccc2)c2ncn(Cc3ccccc3)c2n1	100	0.12 (≈ 0.348 µM)	0.8 (≈ 2.32 µM)

Compound	inhibition at 10 µg/mL (K562 [1]) [%]	IC50 (K562 [2]) [µg/mL]	IC50 (K562 [3]) [µg/mL]
Clc1nc(/C=C/c2ccccc2)c2ncn(Cc3ccccc3)c2n1	99	2 (≈ 5.77 µM)	6 (≈ 17.3 µM)
C(=C\c1ncnc2c1ncn2Cc1ccccc1)/c1ccccc1	93		
Nc1nc(/C=C/c2ccccc2)c2ncn(Cc3ccccc3)c2n1	91	1.2 (≈ 3.67 µM)	2 (≈ 6.11 µM)
C(#Cc1nc(-c2ccccc2)nc2c1ncn2Cc1ccccc1)c1ccccc1	100	1.4 (≈ 3.62 µM)	2.4 (≈ 6.21 µM)
C(=C\c1nc(-c2ccccc2)nc2c1ncn2Cc1ccccc1)/c1ccccc1	34		
C=Cc1ncnc2c1ncn2Cc1ccccc1	100	1.1 (≈ 4.66 µM)	2.2 (≈ 9.31 µM)
C(#Cc1ncnc2c1ncn2Cc1ccccc1)c1ccccc1	98	1.3 (≈ 4.19 µM)	6 (≈ 19.3 µM)
COC(=O)/C(C)=C/C#Cc1[nH]cnc2ncnc1-2	100	1.6 (≈ 6.61 µM)	3.2 (≈ 13.2 µM)
C(=C\c1[nH]cnc2ncnc1-2)/c1cccs1	50		
C(#Cc1[nH]cnc2ncnc1-2)c1ccccc1	100	0.7 (≈ 3.18 µM)	5.9 (≈ 26.8 µM)
C/C(=C\C#Cc1[nH]cnc2ncnc1-2)CO	17		
C(#Cc1ncnc2c1ncn2C1CCOCC1)c1ccccc1	100	0.5 (≈ 1.64 µM)	3.2 (≈ 10.5 µM)
OC[C@H]1OC(n2cnc3c(C#Cc4ccccc4)ncnc32)[C@H](O)[C@@H]1O (stereo partly drawn)	100	0.1 (≈ 0.284 µM)	0.2 (≈ 0.568 µM)
OC[C@H]1OC(n2cnc3c(/C=C/c4ccccc4)ncnc32)[C@H](O)[C@@H]1O (stereo partly drawn)	79	2 (≈ 5.64 µM)	10 (≈ 28.2 µM)
Nc1nc(F)nc2c1ncn2[C@@H]1O[C@H](CO)[C@@H](O)[C@@H]1O [FLUDARABINE]	98	0.6 (≈ 2.1 µM)	0.6 (≈ 2.1 µM)
Sc1ncnc2nc[nH]c12 [MERCAPTOPURINE ANHYDROUS]	80	0.6 (≈ 3.94 µM)	> 10
